Results as given in ChEMBL document CHEMBL1165950, “Design and synthesis of new potent anticancer pyrazoles with high FLT3 kinase inhibitory selectivity” (Bioorg Med Chem, 2010).

Key:
Assay type in all cases: functional
SNB-75 [1] = assay: Cytotoxicity against human SNB75 cells assessed as cell growth at 100 nM after 48 hrs by sulforhodamine B assay; details: SNB-75, 48 h, read-out: Activity
[2] = Cytotoxicity against human Hs 578T cells assessed as cell growth at 100 nM after 48 hrs by sulforhodamine B assay; details: read-out: Activity
BT-549 = assay: Cytotoxicity against human BT549 cells assessed as cell growth at 100 nM after 48 hrs by sulforhodamine B assay; details: BT-549, 48 h, read-out: Activity
In short: (§1)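 NCI-60 five-dose screen. Cells were grown in RPMI 1640 with 5% FBS and 2 mM L-glutamine, plated at 5000–40,000 cells/well and preincubated for 24 h. Time-zero plates were TCA-fixed. DMSO-solubilized drug was added at five concentrations (10-fold or ½-log serial dilutions) for 48 h at 37 °C, 5% CO2. Cells were TCA-fixed, stained with 0.4% SRB and read at 515 nm. Percent growth used time-zero, control and test absorbances.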

T47D = assay: Cytotoxicity against human T47D cells assessed as cell growth at 100 nM after 48 hrs by sulforhodamine B assay; details: read-out: Activity
CCRF-CEM = assay: Cytotoxicity against human CCRF-CEM cells assessed as cell growth at 1 uM after 48 hrs by sulforhodamine B assay; details: read-out: Activity; in short: as §1
HL-60(TB) [3] = assay: Cytotoxicity against human HL-60(TB) cells assessed as cell growth at 1 uM after 48 hrs by sulforhodamine B assay; details: HL-60, 48 h, read-out: Activity
In short: (§2)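 NCI 60-cell panel. Cells are grown in RPMI 1640 with 5% FBS and 2 mM L-glutamine, seeded at 5000–40,000 cells/well according to doubling time, and preincubated 24 h. Time-zero plates are TCA-fixed. Compound from DMSO stock is given at five 10-fold or 1/2-log concentrations for 48 h at 37 °C, 5% CO2. Suspension cells are fixed with 80% TCA (final 16%) and SRB-stained, with absorbance at 515 nm. Percent growth is derived from Tz, control and test readings.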

[4] = Cytotoxicity against human RPMI8266 cells assessed as cell growth at 1 uM after 48 hrs by sulforhodamine B assay; details: read-out: Activity
DU-145 = assay: Cytotoxicity against human DU145 cells assessed as cell growth at 10 uM; details: read-out: Activity
In short: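 Single-dose NCI-60 screen at 10 µM. Cells were grown in RPMI 1640 with 5% FBS and 2 mM L-glutamine, then treated for 48 h at 37 °C. Protein was measured by SRB staining with absorbance at 515 nm. Percentage growth was recorded, and inhibition percentage was calculated as 100 minus growth percentage.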

MDA-MB-468 = assay: Cytotoxicity against human MDA-MB-468 cells assessed as cell growth at 10 uM; details: read-out: Activity
In short: (§3)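 NCI-60 screen: cells grown in RPMI 1640 with 5% FBS and 2 mM L-glutamine, plated at 5000–40,000 cells/well according to doubling time, and preincubated 24 h at 37 °C, 5% CO2. The single 10 µM dose (DMSO stock) was added, then incubated 48 h. Cells were TCA-fixed and stained with 0.4% SRB, read at 515 nm, and growth % calculated against time-zero and control plates.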

HL-60(TB) [5] = assay: Cytotoxicity against human HL-60(TB) cells assessed as cell growth at 0.001 uM after 48 hrs by sulforhodamine B assay; details: HL-60, 48 h, read-out: Activity; in short: as §2
HOP-92 = assay: Cytotoxicity against human HOP92 cells assessed as cell growth at 0.001 uM after 48 hrs by sulforhodamine B assay; details: HOP-92, 48 h, read-out: Activity
SF-295 = assay: Cytotoxicity against human SF295 cells assessed as cell growth at 0.01 uM after 48 hrs by sulforhodamine B assay; details: SF-295, 48 h, read-out: Activity
SK-MEL-28 = assay: Cytotoxicity against human SK-MEL-28 cells assessed as cell growth at 0.01 uM after 48 hrs by sulforhodamine B assay; details: SK-MEL-28, 48 h, read-out: Activity
OVCAR-3 = assay: Cytotoxicity against human OVCAR-3 cells assessed as cell growth at 0.01 uM after 48 hrs by sulforhodamine B assay; details: OVCAR-3, 48 h, read-out: Activity
CAKI-1 = assay: Cytotoxicity against human Caki1 cells assessed as cell growth at 0.01 uM after 48 hrs by sulforhodamine B assay; details: CAKI-1, 48 h, read-out: Activity
SNB-75 [6] = assay: Cytotoxicity against human SNB75 cells assessed as cell growth at 0.001 uM after 48 hrs by sulforhodamine B assay; details: SNB-75, 48 h, read-out: Activity
Malme-3M = assay: Cytotoxicity against human MALME-3M cells assessed as cell growth at 0.001 uM after 48 hrs by sulforhodamine B assay; details: read-out: Activity
SK-MEL-2 = assay: Cytotoxicity against human SK-MEL-2 cells assessed as cell growth at 0.001 uM after 48 hrs by sulforhodamine B assay; details: SK-MEL-2, 48 h, read-out: Activity
SK-MEL-5 = assay: Cytotoxicity against human SK-MEL-5 cells assessed as cell growth at 0.001 uM after 48 hrs by sulforhodamine B assay; details: SK-MEL-5, 48 h, read-out: Activity
KM12 = assay: Growth inhibition of human KM12 cells after 48 hrs by sulforhodamine B assay; details: KM12, 48 h; for CC50: read-out: LC50 (the source's name)
In short: (§4)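 NCI 60-cell screen, five-dose mode. Cells grown in RPMI 1640 with 5% FBS and 2 mM L-glutamine and plated at 5000-40,000 cells/well according to doubling time. After 24 h preincubation, a Tz plate was TCA-fixed. Five concentrations (10-fold or 1/2 log dilutions) were applied for 48 h at 37 °C. SRB staining read at 515 nm. IC50 taken from [(Ti-Tz)/(C-Tz)]×100 = 50.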

PC-3 = assay: Growth inhibition of human PC3 cells after 48 hrs by sulforhodamine B assay; details: PC-3, 48 h; in short: as §4
IGROV-1 [7] = assay: Cytotoxicity against human IGROV1 cells assessed as cell growth at 1 uM after 48 hrs by sulforhodamine B assay; details: IGROV-1, 48 h, read-out: Activity
NCI/ADR-RES = assay: Cytotoxicity against human NCI/ADR-RES cells assessed as cell growth at 1 uM after 48 hrs by sulforhodamine B assay; details: read-out: Activity
NCI-H226 = assay: Cytotoxicity against human NCI-H226 cells assessed as cell growth at 10 uM; details: read-out: Activity; in short: as §3
NCI-H460 = assay: Cytotoxicity against human NCI-H460 cells assessed as cell growth at 10 uM; details: read-out: Activity; in short: as §3
HL-60(TB) [8] = assay: Cytotoxicity against human HL-60(TB) cells assessed as cell growth at 10 uM after 48 hrs by sulforhodamine B assay; details: HL-60, 48 h, read-out: Activity; in short: as §2
HOP-62 = assay: Cytotoxicity against human HOP62 cells assessed as cell growth at 10 uM after 48 hrs by sulforhodamine B assay; details: HOP-62, 48 h, read-out: Activity
IGROV-1 [9] = assay: Cytotoxicity against human IGROV1 cells assessed as cell growth at 10 uM after 48 hrs by sulforhodamine B assay; details: IGROV-1, 48 h, read-out: Activity
TK-10 = assay: Cytotoxicity against human TK10 cells assessed as cell growth at 10 uM after 48 hrs by sulforhodamine B assay; details: TK-10, 48 h, read-out: Activity

Compound	growth at 0.1 µM (SNB-75 [1])	growth at 0.1 µM [2]	growth at 0.1 µM (BT-549)	growth at 0.1 µM (T47D)	growth at 1 µM (CCRF-CEM)	growth at 1 µM (HL-60(TB) [3])	growth at 1 µM [4]	growth at 10 µM (DU-145)	growth at 10 µM (MDA-MB-468)	growth at 0.001 µM (HL-60(TB) [5])	growth at 0.001 µM (HOP-92)	growth at 0.01 µM (SF-295)	growth at 0.01 µM (SK-MEL-28)	growth at 0.01 µM (OVCAR-3)	growth at 0.01 µM (CAKI-1)	growth at 0.001 µM (SNB-75 [6])	growth at 0.001 µM (Malme-3M)	growth at 0.001 µM (SK-MEL-2)	growth at 0.001 µM (SK-MEL-5)	GI50 (KM12)	also measured
Cc1cc(O)cc(-c2nn(CC#N)cc2-c2ccnc(-c3ccc(Oc4ccccc4)cc3)c2)c1	78%	82%	84%	84%	6%	-27%	-20%	76.7%	6.32%	96%	74%	94%	94%	103%	90%	86%	88%	91%	93%	1.92 µM	TGI (KM12): 4.87 µM; CC50 (KM12): 15.3 µM; GI50 (PC-3): 2.15 µM; LC50 (concentration giving 50% net cell kill) (PC-3): 62 µM; TGI (PC-3): 7.37 µM; growth at 1 µM (IGROV-1 [7]): -64%; growth at 1 µM (NCI/ADR-RES): -50%; growth at 10 µM (NCI-H226): 70.3%; growth at 10 µM (NCI-H460): 61.4%; growth at 10 µM (HL-60(TB) [8]): -10%; growth at 10 µM (HOP-62): -93%; growth at 10 µM (IGROV-1 [9]): -74%; growth at 10 µM (TK-10): -89%
COc1cc(C)cc(-c2nn(CC#N)cc2-c2ccc(-c3cccc(C(C)=O)c3)nc2)c1	79%	61%	85%	81%	13%	2%	8%	39%	-30.5%	94%	84%	98%	93%	104%	96%	82%	97%	89%	95%	2.23 µM	TGI (KM12): 13.9 µM; CC50 (KM12): > 100 µM; GI50 (PC-3): 3.45 µM; LC50 (concentration giving 50% net cell kill) (PC-3): > 100 µM; TGI (PC-3): > 100 µM; growth at 1 µM (IGROV-1 [7]): 1%; growth at 1 µM (NCI/ADR-RES): -16%; growth at 10 µM (NCI-H226): 47.8%; growth at 10 µM (NCI-H460): 17.4%; growth at 10 µM (HL-60(TB) [8]): -8%; growth at 10 µM (HOP-62): -12%; growth at 10 µM (IGROV-1 [9]): -40%; growth at 10 µM (TK-10): -29%
Cc1cc(O)cc(-c2nn(CC#N)cc2-c2ccnc(-c3ccc(N(C)C)cc3)c2)c1	77%	82%	87%	82%	13%	2%	15%	80.3%	-13.9%	100%	80%	89%	94%	91%	102%	83%	91%	94%	92%	1.63 µM	TGI (KM12): 7.66 µM; CC50 (KM12): 29.2 µM; GI50 (PC-3): 3.77 µM; LC50 (concentration giving 50% net cell kill) (PC-3): > 100 µM; TGI (PC-3): 47.2 µM; growth at 1 µM (IGROV-1 [7]): 24%; growth at 1 µM (NCI/ADR-RES): -10%; growth at 10 µM (NCI-H226): 35.8%; growth at 10 µM (NCI-H460): 25.6%; growth at 10 µM (HL-60(TB) [8]): -16%; growth at 10 µM (HOP-62): -22%; growth at 10 µM (IGROV-1 [9]): -37%; growth at 10 µM (TK-10): -14%
COc1cc(C)cc(-c2c(-c3ccnc(-c4ccc(C(C)=O)cc4)c3)cnn2CC#N)c1	76%	71%	82%	87%	12%	20%	-4%	103%	26%	101%	84%	98%	94%	106%	97%	80%	105%	92%	95%	2.87 µM	TGI (KM12): > 100 µM; CC50 (KM12): > 100 µM; GI50 (PC-3): 3.59 µM; LC50 (concentration giving 50% net cell kill) (PC-3): > 100 µM; TGI (PC-3): > 100 µM; growth at 1 µM (IGROV-1 [7]): 23%; growth at 1 µM (NCI/ADR-RES): 11%; growth at 10 µM (NCI-H226): 83.7%; growth at 10 µM (NCI-H460): 104%; growth at 10 µM (HL-60(TB) [8]): -3%; growth at 10 µM (HOP-62): 11%; growth at 10 µM (IGROV-1 [9]): 14%; growth at 10 µM (TK-10): 60%
COc1cc(C)cc(-c2c(-c3ccnc(-c4ccc(N(C)C)cc4)c3)cnn2CC#N)c1	6%	23%	-18%	44%	6%	-27%	-31%	3.17%	-23.1%	82%	26%	56%	20%	63%	-6%	88%	97%	97%	95%	0.0475 µM	TGI (KM12): 0.264 µM; CC50 (KM12): > 100 µM; GI50 (PC-3): 0.0523 µM; LC50 (concentration giving 50% net cell kill) (PC-3): > 100 µM; TGI (PC-3): > 100 µM; growth at 1 µM (IGROV-1 [7]): 9%; growth at 1 µM (NCI/ADR-RES): 7%; growth at 10 µM (NCI-H226): 39.8%; growth at 10 µM (NCI-H460): -5.33%; growth at 10 µM (HL-60(TB) [8]): -20%; growth at 10 µM (HOP-62): 32%; growth at 10 µM (IGROV-1 [9]): -6%; growth at 10 µM (TK-10): 34%
